# Bioassay records deposited in PubChem BioAssay by several laboratories.
# Efa HMGR inh: inhibitors of class II HMG-CoA reductase from Enterococcus faecalis. purified E. faecalis HMGR, NADPH absorbance 340 nm kinetic. inhibition, % at 10 µM. 190,000 compounds, 0.41% hits. AID 1066;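 active means inhibition above a set limit, the median over all tested compounds plus 3 SD, cut at about 9.5% in these data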;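 further: enzyme runs in reverse so mevalonate oxidation gives rising NADPH absorbance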
# BB579 growth dn: reduces growth of yeast BB579 in restrictive medium | S. cerevisiae BB579 growth, OD615, 48 h | inhibition, % at 10 µM | 140,000 compounds, 0.51% hits | AID 804;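 active means inhibition above a set limit, 3 SD over the mean compound inhibition, cut at about 44% in these data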
#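 Detection: OD615 turbidity measurement; Material: Saccharomyces cerevisiae DeaD strain BB579, replicative lifespan model yeast; Timing: 48 h exposure, 30 °C; Doses: single 10 µM dose; Medium: CSMM-D restrictive synthetic medium containing dextrose (glucose); Controls: amphotericin B at 10 µg/mL as positive control.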
# bCat nuc transl: alters nuclear translocation of beta-catenin in HeLa cells | 190,000 compounds, 0.3% hits | immunofluorescence imaging | nuclear translocation activity, % at 5 µM;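 active means nuclear translocation activity above 50% at 5 µM, with a well cell count of 50 or more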;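 further: per-cell ratio of nuclear to cytoplasmic median beta-catenin stain intensity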
#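 Test system: human HeLa cells, native beta-catenin. Compound dosing: 5 µM primary single dose, 0.1% DMSO, 0.02–20 µM confirmation series. Incubation: compound exposure 24 h at 37°C. Detection: beta-catenin immunostaining with DAPI counterstain, 20x imaging, 6 fields/well. Read-out basis: Nuclear/cytoplasmic beta-catenin signal ratio, % activation.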
# MT stabilizer: microtubule stabilizers in HeLa cells; HeLa tubulin immunostaining HCS, 24 h; share of cells brighter than vehicle mean+2SD; 200,000 compounds, 0.83% hits; AID 2205; % tubulin-high responders, % at 10 µM;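 active means plate Z-score above 3 for both tubulin-high and condensed-nucleus cell shares, with cell loss under 80%, at 10 µM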;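 further: anti alpha tubulin signal scored within the nucleus-defined area of each cell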
# RAM network inh: inhibitors of the yeast RAM network; S. cerevisiae dse1pr::URA3 reporter, 5-FOA growth OD615, 2 d; analog-sensitive cbk1-as2 kinase mutant strain; inhibition, % at 50 µM; 190,000 compounds, 1.8% hits; AID 868;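 active means inhibition above a set limit, 3 SD over mean compound inhibition, cut at about 8.4% in these data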;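 further: inhibition rescues growth on 5-FOA so higher OD means more RAM inhibition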
# Yeast life ext: yeast lifespan extension; S. cerevisiae growth with nicotinamide, OD615; deaD strain in restrictive glucose medium; inhibition of the nicotinamide effect, % at 10 µM; 130,000 compounds, 0.68% hits; AID 775;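 active means inhibition above a set limit, placed 3 SD over the median of all compounds, cut at about 26% in these data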
#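 System: DeaD-strain S. cerevisiae / Buffer or medium: CSMM-D, restrictive glucose (dextrose) synthetic minimal medium / Probe or stimulus: nicotinamide, 1.5 mM, co-present with compound / Compound: one concentration, 10 µM, DMSO 0.25% / Incubation: 48 h compound exposure at 30 °C, humidified / Technique: optical density (absorbance) at 615 nm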
# Hits are given with their value; 0 = inactive; - = no result given. An excerpt weighted towards active compounds, which were near 3.5% of everything screened.
SMILES,Efa HMGR inh,BB579 growth dn,bCat nuc transl,MT stabilizer,RAM network inh,Yeast life ext
Cc1ccc(C)c(SCC(=O)c2ccc[nH]2)c1,0,-,0,0,0,-
Cc1cc2c(cc(C(=O)O)n2C)s1,0,56,-,0,0,0
Cc1ccc(/C=C/C(=O)c2cc(Br)ccc2OC(=O)c2ccco2)cc1,0,0,0,0,11,0
CCOC(=O)/C(=C\Nc1ccccc1C(F)(F)F)Sc1ncc(C(F)(F)F)cc1Cl,0,0,0,0,10.0,0
NC(=O)[C@H]1CC2(CC(c3cccc(NC(=O)[C@H]4CCC(=O)N4)c3)=NO2)CN1C(=O)c1cc([N+](=O)[O-])cc([N+](=O)[O-])c1 (stereo partly drawn),-,-,0,-,-,-
O=C(c1cc([N+](=O)[O-])ccc1N1CCCCC1)N1CCc2ccccc21,0,0,0,17,0,0
Cc1ccc(NC(=O)CSc2nc(C)c(C)c(C)n2)c([N+](=O)[O-])c1,0,0,0,0,8.5,0
CCC(C)NS(=O)(=O)c1ccc(NC(=O)C(Sc2ccccc2)c2ccccc2)cc1 (stereo not drawn),0,0,0,0,0,0
COC(=O)c1ccc(C(=O)OC)c(NC(=O)COC(=O)c2ccc(OC)c(OC)c2OC)c1,0,0,0,0,11,0
COC(=O)c1cc(NC(=S)Nc2cc(Cl)cc(Cl)c2)cc(C(=O)OC)c1,0,0,0,0,0,27
CCOC(=O)C1=Nc2ccccc2C1=[N+]=[N-],0,99.6,-,0,0,0
O=[N+]([O-])c1ccc(N=NN(CCO)CCO)cc1,0,0,0,0,0,0
COc1cc(Sc2ccc(C)cc2)c(OC)cc1N,0,0,0,0,11,0
O=C(Cc1nc2ccccc2[nH]1)c1ccc(Br)cc1,0,-,0,0,0,-
COc1ccc(N(CC(=O)Nc2ccccc2C(=O)O)S(=O)(=O)c2ccc(C)c([N+](=O)[O-])c2)cc1,0,-,0,0,0,-
O=C1c2c(O)cc(O)cc2O[C@@]12c1c(cc(O)c3c1O[C@H](c1ccc(O)cc1)[C@@H](O)C3)O[C@@H]2c1ccc(O)cc1,9.6,0,0,0,0,0
Cn1nc(C(=O)NCCOc2ccccc2)c2ccccc2c1=O,0,-,0,0,0,-
NC(=S)NNC(=O)COc1ccccc1O,-,-,0,-,-,-
Cc1nnc(SC(C)C#N)n1-c1ccccc1 (stereo not drawn),12,-,0,0,0,-
Cc1onc(-c2c(Cl)cccc2Cl)c1C(N)=S,0,-,0,0,0,-
COc1c(O)cc2oc(-c3ccc(O)cc3)cc(=O)c2c1O,-,-,0,-,-,-
CSc1nc(N(C)NC(=O)c2ccc(Cl)cc2)c2ccccc2n1,0,0,0,19,0,0
COc1ccc(/C=N/NC(=O)c2cc(OC)c(OC)c(OC)c2)cc1CN1CCc2cc(OC)c(OC)cc2C1C (stereo not drawn),0,-,0,20,0,-
CCOC(=O)N1CCC(=C2c3ccc(Cl)cc3CCc3cccnc32)CC1,0,0,0,0,0,33.4
Cc1cc(C=NCCCO)c(C)n1-c1cc(Cl)ccc1Cl,0,-,0,0,0,-
SMILES,Efa HMGR inh,BB579 growth dn,bCat nuc transl,MT stabilizer,RAM network inh,Yeast life ext
CN(C)C(=O)CSc1n[nH]c(=O)[nH]c1=O,19.7,-,0,0,0,-
COc1ccc(NC(=O)/C(Cl)=C(/Cl)S(=O)Cc2ccccc2Cl)cn1 (stereo not drawn),0,-,0,0,0,-
O=C(O)CCCCCn1c(SCc2cc(=O)n3cc(Cl)ccc3n2)nc2ccsc2c1=O,0,0,0,0,0,0
Cc1c(Cl)cccc1N=Cc1ccc([N+](=O)[O-])s1,0,57.1,0,0,0,0
COc1cc2c(cc1OC)C1(Nc3c-2c(C)nn3-c2ccccc2)C(=O)Nc2ccccc21 (stereo not drawn),0,0,-,0,9.3,0
C=C(C)COc1ccc(-c2[nH]ncc2-c2ccccc2)c(O)c1,0,88.4,0,0,0,0
COc1ccc(CN2C(=O)/C(=C/c3ccc(-c4ccc(Cl)c(C(=O)O)c4)o3)SC2=S)cc1,0,-,0,0,0,-
S=C(c1ccc(Cl)cc1)N1CCN(Cc2ccccc2)CC1,0,-,0,0,0,-
CCc1cccc(Nc2cnn(C34C[C@@H]5C[C@@H](CC(CC(=O)O)(C5)C3)C4)c(=O)c2Cl)c1,0,-,0,0,0,-
CSc1ccc(C(=S)N2CCN(Cc3ccccc3)CC2)cc1,0,0,-,0,0,31
C(=C\c1nc2ccccc2[nH]1)/c1ccccc1,0,0,-,41,0,0
Nc1nn(-c2ccccc2)nc1C(=O)OCc1ccccc1,-,-,0,-,-,-
N#Cc1cc2c(nc1SCc1ccc(Cl)cc1)CCCC2,0,0,0,0,8.7,-
C=CCn1c(SCc2cc(=O)n3ccsc3n2)nc2cc(Cl)ccc2c1=O,0,-,0,0,0,-
CCN(CC)S(=O)(=O)c1cc(NC(=O)COC(=O)CCC(=O)c2ccc(F)cc2)ccc1C,0,0,0,0,9.5,0
CSCCC(NS(=O)(=O)c1ccc(C)c(C(=O)O)c1)C(=O)O (stereo not drawn),0,-,0,0,0,-
CCC1(C)Cc2nc3[nH]c(=S)n(-c4ccccc4)c(=O)c3cc2CO1 (stereo not drawn),0,0,0,0,8.5,0
N#Cc1ccc(C(=O)Nc2ccc([N+](=O)[O-])cc2)c(F)c1,0,-,0,0,0,-
Cc1cc(C)n(-c2nc3c(c(=O)[nH]c(=O)n3C)n2Cc2ccccc2)n1,0,0,0,0,0,0
N#Cc1c(N)n(CCOC(=O)c2cccc(Br)c2)c2nc3ccccc3nc12,0,0,0,0,0,0
O=c1c(-c2ccc(Cl)cc2)[n+]([O-])c2ccccc2n1O,0,99.8,0,0,0,0
CN(C)NC(=O)C(NC(=O)c1ccccc1)C12CC3CC(CC(C3)C1)C2 (stereo not drawn),0,-,-,0,0,-
Cc1cccc(COc2ccc(/C=N/NC(=O)c3nnn(-c4nonc4N)c3COc3ccc(F)cc3)cc2)c1,-,-,0,-,-,-
Cc1ccc(/C(N)=N/OC(=O)c2ccc(C)cc2Cl)cc1,0,58,0,0,0,0
CCN(CC)CCNC1=NCCn2c1cc1cc(OC)ccc12,0,0,-,0,0,0
CCSC1=N/C(=C\c2cccnc2)C(=O)N1c1ccccc1,0,0,0,0,0,0
CCOc1ccccc1NC(=O)Cn1nnc(C(=O)NCc2ccco2)c1N,0,0,-,24.7,0,0
